APP transl inh – APP translation inhibition | inhibition, % at 2 µM | 0.82% of 190,000 active | SH-SY5Y APP 5'UTR-luciferase reporter, luminescence | AID 1285;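 active = inhibition above a set limit, derived from the sample mean plus 3 SD, cut at about 45% in these data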
FLuc inhib CS – Photinus pyralis luciferase inhibition counter-screen; P08659; ATPLite firefly luciferase biochemical luminescence, 10 min; inhibition, % at 10 µM; 1.5% of 200,000 active;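 active = inhibition above about 50% when tested at 10 µM, limit read from the data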
Target sequence (P08659 whole entry, looked up): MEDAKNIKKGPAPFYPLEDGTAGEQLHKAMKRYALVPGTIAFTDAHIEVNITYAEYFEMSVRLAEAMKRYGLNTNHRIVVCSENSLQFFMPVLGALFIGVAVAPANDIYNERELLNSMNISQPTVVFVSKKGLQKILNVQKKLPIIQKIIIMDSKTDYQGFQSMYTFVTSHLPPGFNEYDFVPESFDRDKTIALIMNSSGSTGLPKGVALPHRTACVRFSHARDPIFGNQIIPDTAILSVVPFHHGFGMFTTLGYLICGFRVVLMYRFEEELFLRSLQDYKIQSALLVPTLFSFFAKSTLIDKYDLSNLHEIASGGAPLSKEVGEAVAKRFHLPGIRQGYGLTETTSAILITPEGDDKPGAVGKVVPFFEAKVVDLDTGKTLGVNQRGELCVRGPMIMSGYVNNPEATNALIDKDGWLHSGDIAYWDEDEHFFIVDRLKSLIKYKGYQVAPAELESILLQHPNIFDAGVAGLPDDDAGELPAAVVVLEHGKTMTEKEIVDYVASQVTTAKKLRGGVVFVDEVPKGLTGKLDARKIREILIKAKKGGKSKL
FLuc stim CS – affects firefly luciferase, flagging false hits in luciferase stimulation screens; P08659; ATPlite luciferase biochemical, luminescence, 10 min; 0 = ATP-free wells, 1 = DMSO control; activation factor at 10 µM; 200,000 tested, under 10 active; AID 1027;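 active = luciferase activation factor, scaled between plate controls, of at least 2 with compound at 10 µM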
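Assay system – cell-free luciferase reagent · Medium – PBS-based ATP solution · Dosing – test compounds dosed from 2 mM stocks in 100% DMSO · Timing – 10 min, room temperature · Technique – light output (luminescence) · Measure – luminescence gain marking luciferase activators · Controls – No-ATP low control, compound-free enzyme-plus-ATP high control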
APP 5'UTR act – APP 5'UTR luciferase reporter activation; SH-SY5Y APP 5'UTR luciferase reporter, luminescence; zero percent = DMSO vehicle wells; activation, % at 2 µM; 1% of 190,000 active; AID 1276;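 active = activation above a set limit, based on mean plus 3 SD of controls, cut at about 140% in these data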
NF-kB expr up – NF-kB expression increase, human neuronal cells; fold change at 12.5 µM; NF-kB reporter expression; stronger effect = higher value; 1.6% of 190,000 active; AID 1239; in the data active = fold change above about 3.3
STAT1 act – STAT1 signaling activation. NIH 3T3 STAT1-luciferase reporter, IFN-gamma, luminescence; 100% = IFN-gamma alone, no compound. activation (% of control), % at 5.5 µM. 2.6% of 200,000 active;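 active = activation above the screen-wide mean activation plus 3 SD, cut at about 130% in these data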;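 note: raw ratio to IFN-gamma control signal so 100% means no change and 0% no light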
Starred values were filed as active, the others as inactive; · = no result given. The list is not random: actives were taken first. Their share in the collection is about 4.8%.

SMILES	APP transl inh	FLuc inhib CS	FLuc stim CS	APP 5'UTR act	NF-kB expr up	STAT1 act
COc1ccc(Oc2nnc(C)c3ccccc23)cc1	-38.3	13.5	0.9	38.3	3.47*	129.6*
Oc1ccccc1C1Nc2cccc3cccc(c23)N1	-10.5	64.3*	0.4	10.5	0.86	99.0
CCN(CC)S(=O)(=O)c1ccc2c(c1)nc(SCn1nnc3ccccc3c1=O)n2CC	91.6*	-3.3	1	-91.6	0.8	95.3
COc1cc(NC(=O)c2ccccn2)cc(OC)c1OC	2.6	-4.3	1	-2.6	1.02	98.5
COc1ccc(-c2nnc(SCC(=O)/C(C#N)=C(\C)N)o2)cc1	-194.3	9.7	0.9	194.3*	5.06*	135.6*
Cc1ccc(O)c(NC(=S)NC(=O)/C=C/c2ccco2)c1	-44.6	-1.9	1	44.6	1.22	98.9
Cc1nc2ccc(NC(=O)c3ccccc3)cc2s1	-82.2	20.1	0.8	82.2	2.61	130.9*
O=C(Nc1ccc2c(c1)OCO2)c1cc(C2CC2)on1	-61.5	46.8	0.5	61.5	3.93*	145.8*
CN(C)C(/C=C/Nc1cccc([N+](=O)[O-])c1)=C(C#N)C#N	-4.7	1.9	1	4.7	1.22	103.6
Cc1ccc(S(=O)(=O)N2CCOCC2)cc1NC(=O)COC(=O)Cc1ccsc1	2.4	-8.0	1.1	-2.4	0.94	90.0
CCN1CCCc2cc(CN(CCN3CCOCC3)C(=S)Nc3cccc(Cl)c3)ccc21	-7.0	-7.2	1.1	7.0	8.13*	98.3
CC(=O)c1cccc(NC(=O)N2CCCC2C(=O)Nc2ccc3c(c2)OCO3)c1 (stereo not given)	-13.0	-8.7	1.1	13.0	1.09	90.4
CC(=O)Nc1ccc(NC(=O)Nc2ccc3c(c2)N(C)C(=O)CS3)cc1	1.1	6.6	0.9	-1.1	0.95	101.6
COC(=O)COc1ccc(-n2cnnn2)cc1	-3.9	-1.5	1	3.9	1.51	102.5
COC(=O)c1sc(S(=O)(=O)N2CCCCC2C(=O)O)c(C(=O)OC)c1C (stereo not given)	59.2*	-4.2	1	-59.2	1	101.8
CCOC(=O)c1oc2ccc(CNC(C)(C)C)c(Cl)c2c1C	8.9	-6.9	1.1	-8.9	1.31	96.3
Cc1nc2cc(NC(=O)NCc3ccc4c(c3)OCO4)ccc2o1	0.0	-1.0	1	0.0	0.85	91.1
Cc1ccc(C(=O)Nc2nnc(NC(=S)Nc3ccccc3)s2)cc1	-7.8	16.6	0.8	7.8	1.57	117.8
Cc1cn(S(=O)(=O)c2ccc(Br)c3ccccc23)cn1	-1.5	-7.6	1.1	1.5	1.23	92.0
CN(C)c1ccc(/C=N/O)cc1	-2.9	10.4	0.9	2.9	1.34	104.6
CCc1nnc(NC(=S)Nc2ccccc2)s1	-48.6	18.0	0.8	48.6	3.34*	131.8*
Cc1nc2cc(NC(=O)N3c4ccccc4CC3C)ccc2o1 (stereo not given)	-95.0	61.5*	0.4	95.0	1.43	146.2*
CCn1cc([N+](=O)[O-])c(C(=O)Nc2ccc3c(c2)OCCO3)n1	-61.2	56.0*	0.4	61.2	1.62	116.3
C/C(=N\Nc1nc(-c2ccccc2)cs1)c1cccs1	-115.7	31.0	0.7	115.7	0.64	145.1*
Cc1ccn2cc(C(=O)Nc3ccccc3N3CCOCC3)nc2c1	15.1	17.6	0.8	-15.1	0.82	112.3
SMILES	APP transl inh	FLuc inhib CS	FLuc stim CS	APP 5'UTR act	NF-kB expr up	STAT1 act
Cc1occc1C(=O)NNC(=O)C1CCCCC1	-13.4	1.6	1	13.4	1.17	99.0
CC(C)(C)NC(=O)COC(=O)c1ccccc1OCC(=O)Nc1ccc(Br)cc1	-11.0	64.0*	0.4	11.0	1.07	105.2
O=C(N/N=C/c1cccnc1)c1ccc(NC(=O)C(c2ccccc2)c2ccccc2)cc1	70.2*	-5.6	1.1	-70.2	1.25	104.0
COc1ccc(OCC(=O)N/N=C(\C)c2cc3ccccc3o2)cc1	3.3	81.4*	0.2	-3.3	1.7	104.8
CC(=O)Nc1ccc2c(c1)OCCO2	-1.9	-6.4	1.1	1.9	1.1	102.3
CC1CCc2c(sc(NC(=O)COC(=O)C3CCCO3)c2C#N)C1 (stereo not given)	-30.1	7.4	0.9	30.1	1.53	98.4
CCS(=O)(=O)N1CCN(c2cnn(-c3ccccc3)c(=O)c2Cl)CC1	6.1	2.6	1	-6.1	1.01	98.2
Clc1ccc(-c2nc3ccccc3n2OCc2ccccc2)cc1	·	-5.1	1.1	·	1.39	105.8
NC(=S)NNC(=O)Nc1ccc(Cl)c(Cl)c1	-1.2	-7.9	1.1	1.2	1	102.4

Source: PubChem BioAssay
